Calls of active or inactive are those of the source. The rule behind the calls is not given here. Where a SMILES comes first, the peptide text is derived from it. Bridges are numbered along the chain shown (N, C = ends).
Columns and labels:
Hs68 [1] = experiment: Cytotoxicity against human HS68 cells at <=100 ug/ml by MTT assay in presence of 10% FBS; format: cell-based
How it was run: (§1)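 HS68 fibroblasts were grown in DMEM with 10% FBS and penicillin/streptomycin at 37°C and 5% CO2. Cells were seeded at 5 × 10^3 per well for 18 h. Medium was then switched to antibiotic-free DMEM with 0.4% or 10% FBS, as each line states, and peptide was added at 0–100 μg/ml for 1 h at 37°C. Wells were refed with growth medium and read by MTT in triplicate against no-peptide wells.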

Hs68 [2] = experiment: Cytotoxicity against human HS68 cells at <=100 ug/ml by MTT assay in presence of 0.4% FBS; format: cell-based; how it was run: as §1
[3] = Toxicity in human Erythrocyte assessed as hemolysis at 100 ug/ml in presence of 10% serum; format: cell-based
How it was run: (§2)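 Erythrocytes from EDTA-anticoagulated human donor blood were washed in PBS or PiBS containing 4 mM EDTA, then resuspended without EDTA at 2% (vol/vol). Cells were incubated with peptide (0.3–100 μg/ml final) for 1 h at 37°C, with or without 10% autologous serum. Supernatant A405 was expressed relative to 1% Nonidet P-40 lysis.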

[4] = Toxicity in human Erythrocyte assessed as concentration required to achieve 3% hemolysis; format: cell-based
Candida albicans [5] = experiment: Microbicidal activity against Candida albicans 16820 in presence of 1.2 mM Calcium ions; format: functional, organism-based
How it was run: (§3)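 Log-phase E. coli ML35 or C. albicans was incubated with increasing peptide concentrations in 10 mM PIPES, pH 7.4. The buffer contained 1.2 mM CaCl2 and 0.8 mM MgCl2, or no added divalent salts. Incubation was 2 h at 37°C, and survivors were counted as colonies.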

Staphylococcus aureus [6] = experiment: Microbicidal activity against Staphylococcus aureus 502a at 5 ug/ml in presence of 160 mM NaCl; format: functional, organism-based
How it was run: (§4)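 S. aureus in log phase was incubated with 5 μg/ml peptide in 10 mM PIPES, pH 7.4, containing increasing NaCl for 2 h at 37°C. Killing was determined by colony counting and expressed as a percentage of killing in buffer alone.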

Staphylococcus aureus [7] = experiment: Microbicidal activity against Staphylococcus aureus 502a at 5 ug/ml in presence of <= 80 mM NaCl; format: functional, organism-based; how it was run: as §4
Escherichia coli [8] = experiment: Microbicidal activity against Escherichia coli ML35 in presence of 0.8 mM Magnesium ions; format: functional, organism-based; how it was run: as §3
Escherichia coli [9] = experiment: Microbicidal activity against Escherichia coli ML35; format: functional
How it was run: (§5)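 Log-phase organisms (1–2 × 10^6 CFU/ml) were exposed to serially diluted peptide (0.05–10.0 μg/ml final) in 10 mM PIPES, pH 7.4, with 5 mM glucose for 2 h at 37°C. Aliquots were serially diluted 1:10 to 1:10^6 in Trypticase soy or Sabouraud broth and grown 24–48 h at 37°C. MMC was the lowest concentration giving 99.9% viability loss in at least two experiments.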

Escherichia coli [10] = experiment: Microbicidal activity against Escherichia coli ML35 at 16 ug/ml in presence of 10% heat-inactivated human serum; format: functional, organism-based
How it was run: (§6)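 Human serum was heat-inactivated at 55°C for 30 min and clarified by centrifugation. E. coli was then exposed to a dose series of peptide in 10 mM PIPES, pH 7.4, with 10% of this serum. Killing was counted as colonies and expressed relative to incubations without serum.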

Candida albicans [11] = experiment: Microbicidal activity against Candida albicans 16820 in presence of 0.8 mM Magnesium ions; format: functional, organism-based; how it was run: as §3
Staphylococcus aureus [12] = experiment: Microbicidal activity against Staphylococcus aureus 502a in presence of 1.2 mM Calcium ions; format: functional, organism-based
Escherichia coli [13] = experiment: Microbicidal activity against Escherichia coli ML35 in presence of 1.2 mM Calcium ions; format: functional, organism-based; how it was run: as §3
Candida albicans [14] = experiment: Microbicidal activity against Candida albicans 16820 using PIPES buffer in presence of NaCl; format: functional, organism-based
How it was run: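 Log-phase C. albicans was incubated with peptide in 10 mM PIPES, pH 7.4, supplemented with NaCl, for 2 h at 37°C. Survivors were plated on Sabouraud dextrose agar and counted after 18–24 h at 37°C.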

Staphylococcus aureus [15] = experiment: Microbicidal activity against Staphylococcus aureus 502a using 10 mM sodium phosphate buffer in presence of 154 mM NaCl; format: functional, organism-based
How it was run: (§7)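 Log-phase S. aureus was exposed to increasing peptide concentrations for 2 h at 37°C. Buffer was 10 mM PIPES, Tris-HCl or sodium phosphate, pH 7.4, with or without 154 mM NaCl. Killing was read by colony counting.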

Candida albicans [16] = experiment: Microbicidal activity against Candida albicans 16820; format: functional; how it was run: as §5
Escherichia coli [17] = experiment: Microbicidal activity against Escherichia coli ML35 assessed as induction of cytoplasmic membrane permeabilization at 1 ug/ml; format: functional, organism-based
How it was run: (§8)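 Log-phase E. coli ML35 (1–2 × 10^6 CFU/ml) was incubated with peptide (0–8 μg/ml final) in 10 mM PIPES, pH 7.4, containing 3 mM ONPG. ONPG hydrolysis was followed at 405 nm for 60 min. The rate was taken as the highest kinetic slope and corrected for peptide inhibition of β-galactosidase measured cell-free.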

Staphylococcus aureus [18] = experiment: Microbicidal activity against Staphylococcus aureus 502a using 10 mM PIPES buffer in presence of 154 mM NaCl; format: functional, organism-based; how it was run: as §7
[19] = target: Beta-galactosidase (Escherichia coli) (UniProt Q8VNN2); experiment: Inhibition of Escherichia coli ML35 Beta-galactosidase assessed as hydrolysis of o-nitrophenyl-beta-d-galactopyranoside at 2 ug/ml
[20] = Selectivity index, ratio of MMC for Staphylococcus aureus 502a to hemolytic activity for human erythrocytes
Candida albicans [21] = experiment: Microbicidal activity against Candida albicans 16820 assessed as log reduction in microbial count at 10 ug/ml using PIPES buffer
[22] = Toxicity in human Erythrocyte assessed as hemolysis at 100 ug/ml; format: cell-based; how it was run: as §2
Staphylococcus aureus [23] = experiment: Microbicidal activity against Staphylococcus aureus 502a in presence of 0.8 mM Magnesium ions; format: functional, organism-based
[24] = target: Beta-galactosidase (Escherichia coli) (UniProt Q8VNN2); experiment: Inhibition of Escherichia coli ML35 beta-galactosidase assessed as inhibition of o-nitrophenyl-beta-d-galactopyranoside hydrolysis at 1 ug/ml after 60 mins; how it was run: as §8
Escherichia coli [25] = experiment: Microbicidal activity against Escherichia coli ML35 at <=8 ug/ml in presence of 10% heat-inactivated human serum; format: functional, organism-based; how it was run: as §6
Staphylococcus aureus [26] = experiment: Microbicidal activity against Staphylococcus aureus 502a; format: functional; how it was run: as §5
Staphylococcus aureus [27] = experiment: Microbicidal activity against Staphylococcus aureus 502a at >= 2 ug/ml in presence of 10% human serum; format: functional, organism-based
How it was run: (§9)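 S. aureus was incubated with a dose series of peptide in 10 mM PIPES, pH 7.4, containing 10% normal human serum. Bacterial killing was determined by colony counting and expressed as a percentage of killing in incubations lacking serum.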

Staphylococcus aureus [28] = experiment: Microbicidal activity against Staphylococcus aureus 502a at 0.5 to 2 ug/ml in presence of 10% human serum; format: functional, organism-based; how it was run: as §9
Staphylococcus aureus [29] = experiment: Microbicidal activity against Staphylococcus aureus 502a using 10 mM Tris-HCl buffer in presence of 154 mM NaCl; format: functional, organism-based; how it was run: as §7
[30] = Inhibition of beta-galactosidase in cell-free system assessed as inhibition of o-nitrophenyl-beta-d-galactopyranoside hydrolysis
[31] = target: Beta-galactosidase (Escherichia coli) (UniProt Q8VNN2); experiment: Inhibition of Escherichia coli ML35 Beta-galactosidase assessed as inhibition of o-nitrophenyl-beta-d-galactopyranoside hydrolysis at 4 ug/ml

Chain of Beta-galactosidase (Escherichia coli) (Q8VNN2 whole entry, looked up): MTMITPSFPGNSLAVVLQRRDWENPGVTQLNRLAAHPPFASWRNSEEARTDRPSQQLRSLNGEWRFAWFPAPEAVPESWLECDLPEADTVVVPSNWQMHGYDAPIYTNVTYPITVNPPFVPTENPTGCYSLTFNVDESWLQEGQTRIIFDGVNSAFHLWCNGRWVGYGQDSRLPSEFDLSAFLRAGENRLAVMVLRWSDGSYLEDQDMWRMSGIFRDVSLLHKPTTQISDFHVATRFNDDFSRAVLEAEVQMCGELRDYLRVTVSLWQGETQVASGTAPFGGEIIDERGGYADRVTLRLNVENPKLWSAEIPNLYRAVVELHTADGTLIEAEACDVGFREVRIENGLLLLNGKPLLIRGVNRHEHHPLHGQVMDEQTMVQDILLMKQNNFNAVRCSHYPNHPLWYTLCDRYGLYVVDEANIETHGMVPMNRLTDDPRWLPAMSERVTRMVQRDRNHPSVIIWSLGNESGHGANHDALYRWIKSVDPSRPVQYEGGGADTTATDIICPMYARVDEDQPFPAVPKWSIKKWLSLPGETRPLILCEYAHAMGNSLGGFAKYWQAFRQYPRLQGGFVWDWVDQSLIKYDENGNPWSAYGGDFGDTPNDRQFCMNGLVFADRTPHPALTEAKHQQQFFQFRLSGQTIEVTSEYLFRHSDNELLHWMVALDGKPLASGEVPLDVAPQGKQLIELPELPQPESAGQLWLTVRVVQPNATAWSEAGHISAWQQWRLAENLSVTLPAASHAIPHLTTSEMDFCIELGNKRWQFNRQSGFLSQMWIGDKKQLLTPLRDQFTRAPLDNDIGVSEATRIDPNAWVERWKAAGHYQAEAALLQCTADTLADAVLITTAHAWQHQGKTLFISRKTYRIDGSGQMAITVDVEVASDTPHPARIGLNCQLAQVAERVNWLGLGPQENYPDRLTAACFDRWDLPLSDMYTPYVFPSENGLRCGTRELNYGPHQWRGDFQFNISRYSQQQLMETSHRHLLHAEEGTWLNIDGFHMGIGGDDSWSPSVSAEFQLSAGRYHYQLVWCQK

Row | SMILES | Activity [3] | Activity [4] [µg/mL] | Activity (Candida albicans [5]) | Activity (Staphylococcus aureus [6]) | Activity (Staphylococcus aureus [7]) | Activity (Escherichia coli [8]) | MMC (Escherichia coli [9]) [µg/mL] | Activity (Escherichia coli [10]) | Activity (Candida albicans [11]) | Activity (Staphylococcus aureus [12]) | Activity (Escherichia coli [13]) | Activity (Candida albicans [14]) | Activity (Staphylococcus aureus [15]) | MMC (Candida albicans [16]) [µg/mL] | Activity (Escherichia coli [17]) | Activity (Staphylococcus aureus [18]) | Selectivity Index [20] | FC (Candida albicans [21]) | Activity (Staphylococcus aureus [23]) | Activity (Escherichia coli [25]) | also measured
1 | CC[C@H](C)[C@@H]1NC(=O)[C@@H]2CSSC[C@H](NC(=O)[C@H](CCCNC(=N)N)NC(=O)[C@@H]3CSSC[C@H](NC1=O)C(=O)N[C@@H]([C@@H](C)O)C(=O)N[C@@H](CCCNC(=N)N)C(=O)NCC(=O)N[C@@H](Cc1ccccc1)C(=O)N3)C(=O)N[C@@H](CC(C)C)C(=O)N[C@H]1CSSC[C@H](NC(=O)[C@H](C(C)C)NC(=O)CNC(=O)[C@H](CCCNC(=N)N)NC(=O)[C@H](CCCNC(=N)N)NC1=O)C(=O)N[C@@H](CCCNC(=N)N)C(=O)N2 [listing 1 of 2 here] | Non-toxic | 5.5 |  |  |  |  |  |  |  |  |  |  |  |  |  |  |  |  |  |  | Activity (Hs68 [1]): Non-toxic; Activity (Hs68 [2]): Non-toxic
2 | CC[C@H](C)[C@@H]1NC(=O)C2CSSCC(NC(=O)[C@H](CCCNC(=N)N)NC(=O)[C@@H]3CSSC[C@H](NC1=O)C(=O)N[C@@H]([C@@H](C)O)C(=O)N[C@@H](CCCNC(=N)N)C(=O)NCC(=O)N[C@@H](Cc1ccccc1)C(=O)N3)C(=O)N[C@@H]([C@@H](C)CC)C(=O)N[C@H]1CSSC[C@H](NC(=O)[C@H](Cc3ccccc3)NC(=O)CNC(=O)[C@H](CCCNC(=N)N)NC(=O)[C@H]([C@@H](C)O)NC1=O)C(=O)N[C@@H](CCCNC(=N)N)C(=O)N2 (single isomer, unassigned) | Non-toxic | 21 | inactive | inactive | Active | Active | 2.3 | Active | inactive | Active | Active | inactive | inactive | 3 | inactive | inactive | 14 | >3 | Active | inactive | inhibition [19]: 78%; Activity [22]: Non-toxic; inhibition [24]: Active; MMC (Staphylococcus aureus [26]): 1.5 µg/mL; Activity (Staphylococcus aureus [27]): Active; Activity (Staphylococcus aureus [28]): inactive
3 | CC[C@H](C)[C@@H]1NC(=O)[C@@H]2CSSC[C@H](NC(=O)[C@H](CCCNC(=N)N)NC(=O)[C@@H]3CSSC[C@H](NC1=O)C(=O)N[C@@H]([C@@H](C)O)C(=O)N[C@@H](CCCNC(=N)N)C(=O)NCC(=O)N[C@@H](Cc1ccccc1)C(=O)N3)C(=O)N[C@@H](CC(C)C)C(=O)N[C@H]1CSSC[C@H](NC(=O)[C@H](C(C)C)NC(=O)CNC(=O)[C@H](CCCNC(=N)N)NC(=O)[C@H](CCCNC(=N)N)NC1=O)C(=O)N[C@@H](CCCNC(=N)N)C(=O)N2 [listing 2 of 2 here] |  |  |  |  |  |  | 2 |  |  |  |  |  |  | 1 |  |  | 5.5 | >3 |  |  | MMC (Staphylococcus aureus [26]): 1 µg/mL
4 | CC[C@H](C)[C@@H]1NC(=O)[C@@H]2CSSC[C@H](NC(=O)[C@H](CCCNC(=N)N)NC(=O)[C@@H]3CSSC[C@H](NC1=O)C(=O)N[C@@H]([C@H](C)O)C(=O)N[C@@H](CCCNC(=N)N)C(=O)NCC(=O)N[C@H](Cc1ccccc1)C(=O)N3)C(=O)N[C@@H](CC(C)C)C(=O)N[C@@H]1CSSC[C@@H](NC(=O)[C@H](C(C)C)NC(=O)CNC(=O)[C@H](CCCNC(=N)N)NC(=O)[C@H](CCCNC(=N)N)NC1=O)C(=O)N[C@@H](CCCNC(=N)N)C(=O)N2 |  |  | inactive | inactive | Active | Active |  | Active | inactive | Active | Active | inactive | Active |  | Active | Active |  |  | Active | inactive | Activity (Staphylococcus aureus [29]): Active; inhibition [30]: Dose-dependent effect; inhibition [31]: 36%; Activity (Staphylococcus aureus [27]): Active; Activity (Staphylococcus aureus [28]): inactive
5 | CC(C)C[C@@H]1NC(=O)[C@@H]2CSSC[C@H](NC(=O)[C@H](CCCNC(=N)N)NC(=O)[C@@H]3CSSC[C@H](NC1=O)C(=O)N[C@@H](CCCNC(=N)N)C(=O)N[C@@H](CCCNC(=N)N)C(=O)NCC(=O)N[C@@H](C(C)C)C(=O)N3)C(=O)N[C@@H](CC(C)C)C(=O)N[C@H]1CSSC[C@H](NC(=O)[C@H](C(C)C)NC(=O)CNC(=O)[C@H](CCCNC(=N)N)NC(=O)[C@H](CCCNC(=N)N)NC1=O)C(=O)N[C@@H](CCCNC(=N)N)C(=O)N2 (cyclo(CLCRRGVCRCLCRRGVCR); disulfide 1-10, 3-8, 12-17) | Non-toxic | 6.2 | inactive | inactive | Active | Active | 2 | Active | inactive | Active | Active | inactive | Active | 1 | Active | Active | 6.2 | >3 | Active | inactive | Activity (Staphylococcus aureus [29]): Active; inhibition [30]: Dose-dependent effect; inhibition [31]: 36%; Activity [22]: Non-toxic; inhibition [24]: Active; MMC (Staphylococcus aureus [26]): 1 µg/mL; Activity (Staphylococcus aureus [27]): Active
